Measured values: PubChem BioAssay
Results filed as inconclusive are left out.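 The calls were made as follows, unless noted: active = viability at or below 27.92% in each of two runs, the all-compound median minus 4 SD; inconclusive = no clear call, values can overlap the other calls; inactive = the rest.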

How the values were obtained:
[1] = OD615 S. cerevisiae growth inhibition, permissive medium, pilot counter-assay, permissive growth control for S. cerevisiae lifespan shortening project (AID 705;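 active = growth inhibition above 25% in both replicates, a cutoff set 3 SD above the mean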); conditions: OD615, 24 h, at 10 µM, active compounds read high
How it was run: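 System: S. cerevisiae with engineered DeaD lifespan system / Measured by: absorbance (optical density) at 615 nm / Read-out: reduction in yeast growth (OD615) / Times: 4 h cell pre-growth, 24 h exposure at 30 °C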

[2] = Restrictive medium S. cerevisiae growth inhibition, OD615, pilot screen of yeast lifespan reduction project, restrictive growth control (AID 706;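 active = growth inhibition above a set limit, 3 SD over mean compound inhibition, in both replicates, cut at about 43% in these data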;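 also: modified DeaD lifespan yeast strain shifted to restrictive glucose medium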); conditions: OD615, 48 h, at 10 µM, active compounds read high
How it was run: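 System: Engineered S. cerevisiae DeaD strain | Buffer or medium: Glucose-based CSMM-D restrictive medium | Schedule: 4 h pre-incubation, 48 h exposure at 30 °C | Technique: Optical density at 615 nm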

[3] = viability gain of MRP-1-high H69AR cells under doxorubicin, pilot screen, MRP-1 activator project, CellTiter-Glo, duplicate (AID 807;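 active = viability increase at or above a cutoff of the median across tested compounds plus 3 SD, cut at about 8.5% in these data, passing the limit was not always enough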;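 also: compound pretreatment 18-22 h then 72 h combined with doxorubicin; 0% = doxorubicin alone and 100% = vehicle without doxorubicin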); conditions: H69AR viability with doxorubicin, CellTiter-Glo luminescence; at 10 µM; active compounds read high
[4] = growth suppression of beta-catenin knockout HCT116, pilot screen, human colon tumor cells (AID 823;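 active = cell viability at or below a set limit in both duplicate runs, the limit being the all-compound median minus 4 SD, cut at about 23% in these data, passing the limit was not always enough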;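 also: 0% = wells killed by 20 µM Hyamine and 100% = untreated DMSO cell wells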); conditions: CellTiter-Glo, 60 h, at 10 µM, active compounds read low
[5] = growth suppression of PTEN-deleted HCT116, pilot screen, cell-based, HCT116 clonal line, CellTiter-Glo (AID 824); conditions: 60 h, at 10 µM, active compounds read low;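 also: 0% = 20 µM Hyamine control and 100% = vehicle cell control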
[6] = inhibitors of the yeast RAM network, pilot screen, dse1pr::URA3 reporter, 5-FOA selection (AID 869;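 active = inhibition over a set limit, the all-compound mean plus 3 SD, in both replicate runs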;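 also: 0% = DMSO wells with no growth and 100% = 10 µM 1-NA-PP1 with full growth; RAM network block rescues cells from 5-FOA so hits raise OD615 growth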); conditions: S. cerevisiae dse1pr::URA3 5-FOA growth, OD615, 2 d; at 10 µM; active compounds read high; strain carries analog-sensitive mutant Cbk1 kinase
[7] = RAM signaling pathway blockade in yeast – S. cerevisiae, Pdr1DBD-CYC8 efflux-inhibited sensitized strain, primary screen (AID 1298;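 active = RAM network inhibition above 8.4% in each of two replicates, 3 SD over the compound average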;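 also: 0% = DMSO untreated cells without growth and 100% = 10 µM 1-NA-PP1 full growth; higher means more yeast growth rescued from 5-FOA killing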); conditions: S. cerevisiae cbk1-as DSE1-URA3 strain, 5-FOA growth OD615, 2 d; at 50 µM; active compounds read high

O=C(NCc1cccs1)C1CCCN(S(=O)(=O)c2cccc3cccnc23)C1 (centres undefined)
inactive: growth inhibition [1] 8.41% | growth inhibition [2] 2.37% | viability increase [3] -1.59% | viability [4] 94.8% | viability [5] 90.4% | inhibition [6] 1.41% | RAM network inhibition [7] 2.64%

Cc1ccc(C2CC(c3ccccc3C)n3nc(N)nc3N2)cc1 (centres undefined)
inactive: growth inhibition [1] 0.605% | growth inhibition [2] -2.86% | viability increase [3] -0.57% | viability [4] 84.6% | viability [5] 83% | inhibition [6] 0.77% | RAM network inhibition [7] 4.75%

Cn1c(C(=O)N2CCN(Cc3ccc4c(c3)OCO4)CC2)cc2c(=O)n(C)c3ccccc3c21
inactive: growth inhibition [1] -1.14% | growth inhibition [2] 0.725% | viability increase [3] -1.54% | viability [4] 67.9% | viability [5] 71.9% | inhibition [6] 3.29% | RAM network inhibition [7] 0.67%

CCOc1cccc(OCCOCCN(C)Cc2ccccc2)c1
inactive: growth inhibition [1] 2.5% | growth inhibition [2] -3.23% | viability increase [3] -4.15% | viability [4] 75.3% | viability [5] 78.9% | inhibition [6] 0.55% | RAM network inhibition [7] 0.2%

CCC(C)[C@@H](C(=O)Nc1ccc(OC)c(OC)c1)N1Cc2ccccc2C1=O (some centres undefined)
inactive: growth inhibition [1] -13.5% | growth inhibition [2] -13.6% | viability increase [3] -2.11% | viability [4] 91.8% | viability [5] 82.8% | inhibition [6] 2.65% | RAM network inhibition [7] 2.81%

Cc1nnc(NC(=O)c2oc3cc(C)c(C)cc3c2C)s1
inactive: growth inhibition [1] -3.77% | growth inhibition [2] -4.99% | viability increase [3] -0.05% | viability [4] 105% | viability [5] 99.8% | inhibition [6] 1.64% | RAM network inhibition [7] 5.7%

O=C(NCCC1=CCCCC1)C1CCCN(S(=O)(=O)c2cccc3cccnc23)C1 (centres undefined)
inactive: growth inhibition [1] -14.8% | growth inhibition [2] -12.7% | viability increase [3] -1.42% | viability [4] 89% | viability [5] 80.6% | inhibition [6] 2.14% | RAM network inhibition [7] 5.84%

Cn1c(=O)oc2cc(S(=O)(=O)Nc3cccc(F)c3)ccc21
inactive: growth inhibition [1] -14.2% | growth inhibition [2] -2.1% | viability increase [3] -0.69% | viability [4] 94.3% | viability [5] 89.5% | inhibition [6] 2.04% | RAM network inhibition [7] 5.85%

CC(C)c1ccccc1NC(=O)CCCC(=O)O
inactive: growth inhibition [1] -2.18% | growth inhibition [2] -0.2% | viability increase [3] -0.29% | viability [4] 96.9% | viability [5] 102% | inhibition [6] 0.36% | RAM network inhibition [7] 2.42%

CCC(Sc1nc(C)cc(=O)[nH]1)C(=O)Nc1ccc(Cl)cn1 (centres undefined)
inactive: growth inhibition [1] -2.36% | growth inhibition [2] 26.5% | viability increase [3] -3.4% | viability [4] 98.9% | viability [5] 96.7% | inhibition [6] 1.84% | RAM network inhibition [7] 3.08%

Cc1cc(C)nc(SCCn2c(N3CCC(C)CC3)nc3c2c(=O)n(C)c(=O)n3C)n1
inactive: growth inhibition [1] -3.83% | growth inhibition [2] 0.625% | viability increase [3] 1.09% | viability [4] 99.9% | viability [5] 97.3% | inhibition [6] 1.71% | RAM network inhibition [7] 1.91%

N#CCCN1CCN(C(CNS(=O)(=O)c2ccc(Cl)cc2)c2ccccc2)CC1 (centres undefined)
inactive: growth inhibition [1] -11.4% | growth inhibition [2] -16.5% | viability increase [3] -1.72% | viability [4] 95.3% | viability [5] 94.8% | inhibition [6] 1.9% | RAM network inhibition [7] 6.39%

O=C(Nc1ccc2nc(-c3cccnc3)[nH]c2c1)c1ccco1
inactive: growth inhibition [1] -2% | growth inhibition [2] -20.3% | viability increase [3] -2.85% | viability [4] 100% | viability [5] 97.4% | inhibition [6] 0.845% | RAM network inhibition [7] 4.67%

CCOC(=O)c1[nH]c(C)c(C(=O)Nc2ccc(C)c(C)c2)c1C
inactive: growth inhibition [1] -12.6% | growth inhibition [2] -10.7% | viability increase [3] -4.91% | viability [4] 64.1% | viability [5] 45.9% | inhibition [6] 1.46% | RAM network inhibition [7] 1.84%

O=C(NCc1ccccn1)c1ccc2ccccc2n1
inactive: growth inhibition [1] 4.58% | growth inhibition [2] -7.25% | viability increase [3] -1.47% | viability [4] 111% | viability [5] 102% | inhibition [6] 1.32% | RAM network inhibition [7] 5.32%

O=C(C1CCN(S(=O)(=O)c2cccc3cccnc23)CC1)N1CCCC1
inactive: growth inhibition [1] 11.8% | growth inhibition [2] 7.97% | viability increase [3] -3.23% | viability [4] 97% | viability [5] 87.9% | inhibition [6] 1.52% | RAM network inhibition [7] 0.06%

Cc1ccc(N2C(=O)c3oc4ccccc4c(=O)c3C2c2cccnc2)nc1 (centres undefined)
inactive: growth inhibition [1] -12.7% | growth inhibition [2] -4.26% | viability increase [3] 0.88% | viability [4] 99.3% | viability [5] 102% | inhibition [6] 1.04% | RAM network inhibition [7] 5.38%

Cc1ccc2cc(-c3noc(C4CCCO4)n3)c(=O)[nH]c2c1 (centres undefined)
inactive: growth inhibition [1] -12.5% | growth inhibition [2] -7.12% | viability increase [3] -0.44% | viability [4] 108% | viability [5] 100% | inhibition [6] 0.82% | RAM network inhibition [7] 4.44%

COc1cc(C(=O)Nc2cccc(-c3nc4ccccc4o3)c2C)cc(OC)c1OC
inactive: growth inhibition [1] -20.9% | growth inhibition [2] -26.2% | viability increase [3] -2.22% | viability [4] 91.2% | viability [5] 98.7% | inhibition [6] 2.46% | RAM network inhibition [7] 1.35%

Cc1ccc(-n2ncc3c(=O)[nH]c(SCC(=O)N4CCCCC4)nc32)cc1
inactive: growth inhibition [1] -4.04% | growth inhibition [2] 2.2% | viability increase [3] -4.87% | viability [4] 94.6% | viability [5] 92.1% | inhibition [6] 1.27% | RAM network inhibition [7] 0.05%

Cc1ccc2c(c1)NC(=O)C(CC(=O)O)O2 (centres undefined)
inactive: growth inhibition [1] 2.33% | growth inhibition [2] 0.555% | viability increase [3] -0.27% | viability [4] 103% | viability [5] 99.7% | inhibition [6] 1.48% | RAM network inhibition [7] 4.69%

CCc1c(C)nc(SCCOc2ccc(OC)cc2)[nH]c1=O
inactive: growth inhibition [1] -12.6% | growth inhibition [2] -9.17% | viability increase [3] -0.04% | viability [4] 108% | viability [5] 93.9% | inhibition [6] -0.015% | RAM network inhibition [7] 1.64%

COC(=O)CN1C(=O)COc2ccc(Cl)cc21
inactive: growth inhibition [1] 4.22% | growth inhibition [2] -4.81% | viability increase [3] -0.89% | viability [4] 104% | viability [5] 94% | inhibition [6] 0.605% | RAM network inhibition [7] 2.29%

NC(=O)c1ccsc1NC(=O)c1ccc(S(=O)(=O)N2CCCCC2)cc1
inactive: growth inhibition [1] -4.08% | growth inhibition [2] -4.94% | viability increase [3] -0.57% | viability [4] 71.9% | viability [5] 58.3% | inhibition [6] 1.47% | RAM network inhibition [7] 2.41%

N#Cc1ccccc1N=C1CCCN1Cc1ccccc1
inactive: growth inhibition [1] -3.08% | growth inhibition [2] 9.46% | viability increase [3] 0.25% | viability [4] 88.8% | viability [5] 95.2% | inhibition [6] 0.63% | RAM network inhibition [7] 4.48%

COc1ccc(OC)c(N(CC(=O)NCCSc2ccccc2)S(C)(=O)=O)c1
inactive: growth inhibition [1] -4.86% | growth inhibition [2] -9.71% | viability increase [3] -3.1% | viability [4] 96.9% | viability [5] 95.5% | inhibition [6] 0.23% | RAM network inhibition [7] 4.35%

Cc1cc(C)n2nc(S(=O)(=O)NC3CCCCC3)nc2n1
inactive: growth inhibition [1] -7.41% | growth inhibition [2] -7.9% | viability increase [3] -0.66% | viability [4] 103% | viability [5] 98.5% | inhibition [6] 1.06% | RAM network inhibition [7] -0.89%

COc1cc(OC)cc(C(=O)NCC2CCCO2)c1 (centres undefined)
inactive: growth inhibition [1] -7.69% | growth inhibition [2] 10.1% | viability increase [3] -1.51% | viability [4] 94.6% | viability [5] 91.7% | inhibition [6] 0.465% | RAM network inhibition [7] 0.29%

CCCCOC(=O)Nc1ccc(N2CCOCC2)cc1
inactive: growth inhibition [1] -0.54% | growth inhibition [2] 2.39% | viability increase [3] -0.38% | viability [4] 98.2% | viability [5] 102% | inhibition [6] 1.28% | RAM network inhibition [7] 4.87%

NC(=O)C1(S(=O)(=O)c2ccccc2)CCCCC1
inactive: growth inhibition [1] -0.22% | growth inhibition [2] -4.29% | viability increase [3] -1.06% | viability [4] 97.8% | viability [5] 96.7% | inhibition [6] 1.43% | RAM network inhibition [7] 4.97%

COc1ccc(-c2nnc3ccc(SCC(=O)N4CCOCC4)nn23)cc1
inactive: growth inhibition [1] 3.68% | growth inhibition [2] 30.1% | viability increase [3] -2.73% | viability [4] 99.6% | viability [5] 105% | inhibition [6] 0.96% | RAM network inhibition [7] 0.73%

CCCCCn1c(SCCOCC)nc2c1c(=O)[nH]c(=O)n2C
inactive: growth inhibition [1] -10.1% | growth inhibition [2] -15.6% | viability increase [3] -0.61% | viability [4] 96.2% | viability [5] 97.2% | inhibition [6] 1.75% | RAM network inhibition [7] 4.65%

CCOC(=O)C1CCCN(C(=O)c2ccccc2Oc2ccccc2)C1 (centres undefined)
inactive: growth inhibition [1] -6.35% | growth inhibition [2] -9.14% | viability increase [3] -1.3% | viability [4] 91.1% | viability [5] 102% | inhibition [6] 0.545% | RAM network inhibition [7] 1.27%

COCCN(C(=O)Nc1ccccc1)C(C)c1cccnc1 (centres undefined)
inactive: growth inhibition [1] 9.6% | growth inhibition [2] -1.42% | viability increase [3] -2.41% | viability [4] 93.5% | viability [5] 97.5% | inhibition [6] 1.54% | RAM network inhibition [7] -1.08%

CC(=O)C1=C(C)NC(SCC(=O)c2ccccc2)=C(C#N)C1c1ccco1 (centres undefined)
inactive: growth inhibition [1] -3.25% | growth inhibition [2] 21.2% | viability increase [3] -6.35% | viability [4] 55% | viability [5] 56% | inhibition [6] 1.5% | RAM network inhibition [7] 3.37%

Cc1ccc(Nc2cc(C)nc3nc(C)nn23)cc1
inactive: growth inhibition [1] -3.6% | growth inhibition [2] -11.9% | viability increase [3] -3.16% | viability [4] 97.4% | viability [5] 95.7% | inhibition [6] 2.35% | RAM network inhibition [7] 3.26%

Cc1ccc(-c2noc(CSc3nnnn3-c3ccccc3)n2)cc1
inactive: growth inhibition [1] -16.9% | growth inhibition [2] 9.4% | viability increase [3] 2.8% | viability [4] 88.1% | viability [5] 97.8% | inhibition [6] 1.95% | RAM network inhibition [7] 7.44%
